Reference: ChEMBL document CHEMBL1157555, “Synthesis and pharmacological evaluation of novel 1,3,8- and 1,3,7,8-substituted xanthines as adenosine receptor antagonists” (Bioorg Med Chem, 2010)

Tests used:
Format in all cases: cell-based
[1] = molecular target: T1, Adenosine receptor A3 (Homo sapiens) (UniProt P0DMS8); assay: Displacement of [3H]NECA from human recombinant adenosine A3 receptor expressed in human HeLa cells at 1 uM by microplate beta scintillation counter
T1 sequence (whole entry): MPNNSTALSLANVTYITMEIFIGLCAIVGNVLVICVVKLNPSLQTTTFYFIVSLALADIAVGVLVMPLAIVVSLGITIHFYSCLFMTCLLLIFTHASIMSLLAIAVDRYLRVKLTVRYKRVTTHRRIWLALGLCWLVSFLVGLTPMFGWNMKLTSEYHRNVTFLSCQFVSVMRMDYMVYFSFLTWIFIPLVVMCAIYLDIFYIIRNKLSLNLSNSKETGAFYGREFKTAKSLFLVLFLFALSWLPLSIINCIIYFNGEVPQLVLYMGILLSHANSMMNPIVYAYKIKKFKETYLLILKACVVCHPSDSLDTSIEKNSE
In short: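 HeLa-A3 cell membranes were labelled with 30 nM [3H]NECA. Non-specific binding was defined with (R)-PIA. After 180 min at 25 °C, samples were filtered and counted by beta scintillation. Ki was calculated by Cheng–Prusoff from IC50 obtained by non-linear regression. Weak or poorly soluble compounds were reported as % inhibition of specific binding at a single concentration. Mean of 3 experiments in duplicate.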

[2] = molecular target: T2, Adenosine receptor A1 (Homo sapiens) (UniProt P30542); assay: Displacement of [3H]DPCPX from human recombinant adenosine A1 receptor expressed in CHO cells at 1 uM by microplate beta scintillation counter
T2 sequence (whole entry): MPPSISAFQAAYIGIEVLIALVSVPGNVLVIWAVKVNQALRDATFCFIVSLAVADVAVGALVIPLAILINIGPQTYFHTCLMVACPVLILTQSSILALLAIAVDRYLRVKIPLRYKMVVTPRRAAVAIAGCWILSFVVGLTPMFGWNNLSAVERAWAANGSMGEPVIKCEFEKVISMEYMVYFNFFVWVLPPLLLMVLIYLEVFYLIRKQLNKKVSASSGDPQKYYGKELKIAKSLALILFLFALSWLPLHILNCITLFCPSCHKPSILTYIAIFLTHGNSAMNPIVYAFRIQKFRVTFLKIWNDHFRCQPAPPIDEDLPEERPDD
In short: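 Membranes from CHO cells expressing human A1 were labelled with 2 nM [3H]DPCPX. Non-specific binding was defined with (R)-PIA. Incubation ran 60 min at 25 °C, then samples were filtered and counted by beta scintillation. IC50 came from non-linear regression, and Ki from Cheng–Prusoff. Weak or poorly soluble compounds were reported as % inhibition of specific binding at a single concentration. Mean of 3 experiments, each in duplicate.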

Adenosine receptor A2a = Adenosine receptor A2a (Homo sapiens, UniProt P29274); assay: Displacement of [3H]ZM241385 from human recombinant adenosine A2A receptor expressed in human HeLa cells at 1 uM by microplate beta scintillation counter
Chain of Adenosine receptor A2a (P29274 whole entry): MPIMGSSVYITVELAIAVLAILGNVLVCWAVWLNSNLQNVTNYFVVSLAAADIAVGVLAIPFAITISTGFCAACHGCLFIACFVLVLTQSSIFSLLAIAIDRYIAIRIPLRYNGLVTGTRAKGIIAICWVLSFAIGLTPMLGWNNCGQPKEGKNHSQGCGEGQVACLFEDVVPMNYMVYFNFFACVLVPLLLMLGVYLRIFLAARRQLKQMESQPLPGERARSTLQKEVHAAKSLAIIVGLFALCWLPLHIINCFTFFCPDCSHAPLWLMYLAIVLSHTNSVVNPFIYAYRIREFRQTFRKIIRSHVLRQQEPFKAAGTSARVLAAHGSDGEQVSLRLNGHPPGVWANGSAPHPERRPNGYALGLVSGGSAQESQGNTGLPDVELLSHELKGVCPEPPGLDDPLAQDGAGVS
In short: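 Competition used HeLa cell membranes expressing human A2A with [3H]ZM241385. Non-specific binding was set with NECA. Incubation was 30 min at 25 °C, then filtration and beta scintillation counting. IC50 from non-linear regression was converted to Ki (Cheng–Prusoff). Weak or poorly soluble compounds were reported as % inhibition of specific binding at a single concentration. Three experiments, each in duplicate.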

[3] = molecular target: T3, Adenosine receptor A2b (Homo sapiens) (UniProt P29275); assay: Displacement of [3H]DPCPX from human recombinant adenosine A2B receptor expressed in HEK293 cells at 1 uM by microplate beta scintillation counter
T3 sequence (whole entry): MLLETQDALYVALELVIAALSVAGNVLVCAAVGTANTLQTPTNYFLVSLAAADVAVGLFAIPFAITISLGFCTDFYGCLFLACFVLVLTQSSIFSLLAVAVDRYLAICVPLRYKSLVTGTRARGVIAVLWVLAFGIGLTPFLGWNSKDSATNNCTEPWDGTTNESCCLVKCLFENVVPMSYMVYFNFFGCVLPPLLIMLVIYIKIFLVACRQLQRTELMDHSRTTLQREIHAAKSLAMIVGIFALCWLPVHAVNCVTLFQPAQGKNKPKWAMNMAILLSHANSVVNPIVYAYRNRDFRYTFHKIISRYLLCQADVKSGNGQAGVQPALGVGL
In short: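 Membranes from HEK-293 cells expressing human A2B were labelled with 35 nM [3H]DPCPX. Incubation ran 30 min at 25 °C, followed by filtration and beta scintillation counting. IC50 was fitted by non-linear regression and converted to Ki by Cheng–Prusoff. Weak or poorly soluble compounds were given as % inhibition of specific binding at a single concentration. n = 3, each in duplicate.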

Row | SMILES | Activity [1] | Activity [2] | Activity (Adenosine receptor A2a) | Activity [3]
1 | CCSCCn1c(=O)n(CC)c(=O)c2[nH]c(-c3ccc(-c4ccccc4)cc3)nc21 | 17% | 7% | 4% | 22%
2 | CCn1c(=O)c2[nH]c(Cc3cccs3)nc2n(Cc2ccccc2)c1=O | 39% | 22% | 6% | 52%
3 | CCCn1c(=O)c2[nH]c(Cc3ccccc3)nc2n(CCOCC)c1=O | 2% | 22% | 13% | 5%
4 | CCn1c(=O)c2[nH]c(Cc3ccccc3)nc2n(CCS(=O)(=O)CC)c1=O | 6% | 6% | 1% | 55%
5 | O=c1c2[nH]c(-c3cccs3)nc2n(CC2CCCCC2)c(=O)n1CC1CCCCC1 | 2% | 2% | 14% | 10%
6 | CCCn1c(=O)c2[nH]c(Cc3ccccc3)nc2n(CCS(=O)(=O)CC)c1=O | 15% | 15% | 13% | 2%
7 | CCCn1c(=O)c2c(nc(-c3ccccc3)n2C)n(CCSCC)c1=O | 1% | 17% | 2% | 26%
8 | CCn1c(=O)c2[nH]c(Cc3c(F)cccc3F)nc2n(Cc2ccccc2)c1=O | 1% | 23% | 1% | 8%
9 | CCSCCn1c(=O)n(CC)c(=O)c2[nH]c(Cc3ccccc3)nc21 | 10% | 34% | 0% | 5%
10 | CCCn1c(=O)c2[nH]c(Cc3ccccc3)nc2n(CCSCC)c1=O | 1% | 33% | 8% | 12%
11 | CCOCCn1c(=O)n(CC)c(=O)c2[nH]c(-c3ccc(-c4ccccc4)cc3)nc21 | 17% | 19% | 28% | 46%
12 | CCn1c(=O)c2[nH]c(Cc3ccccc3)nc2n(CC[S+]([O-])CC)c1=O (stereo not drawn) | 3% | 5% | 0% | 0%
13 | CCn1c(=O)c2[nH]c(Cc3c(F)cccc3F)nc2n(Cc2cccs2)c1=O | 38% | 28% | 21% | 52%
14 | CCn1c(=O)c2c(nc(Cc3c(F)cccc3F)n2C)n(Cc2ccccc2)c1=O | 4% | 21% | 28% | 48%
15 | O=c1c2[nH]c(Cc3cccs3)nc2n(CC2CCCCC2)c(=O)n1CC1CCCCC1 | 16% | 4% | 50% | 1%
16 | CCCn1c(=O)c2[nH]c(Cc3ccccc3)nc2n(CC2CCCO2)c1=O (stereo not drawn) | 10% | 2% | 24% | 32%
17 | CCn1c(=O)c2[nH]c(-c3ccccc3)nc2n(CC[S+]([O-])CC)c1=O (stereo not drawn) | 0% | 29% | 20% | 32%
18 | CCCn1c(=O)c2[nH]c(-c3ccccc3)nc2n(CCOCC)c1=O | 47% | 39% | 6% | 24%
19 | Cn1c(=O)c2[nH]c(Cc3cccs3)nc2n(CC2CCCCC2)c1=O | 2% | 42% | 11% | 2%
20 | CCn1c(=O)c2[nH]c(-c3ccccc3)nc2n(CCS(=O)(=O)CC)c1=O | 35% | 35% | 0% | 18%
21 | CCn1c(=O)c2[nH]c(Cc3ccco3)nc2n(Cc2ccccc2)c1=O | 30% | 23% | 9% | 34%
22 | CCCn1c(=O)c2[nH]c(Cc3ccccc3)nc2n(CC[S+]([O-])CC)c1=O (stereo not drawn) | 18% | 10% | 7% | 1%
